Test results published in ChEMBL document CHEMBL3286131, “Design, synthesis and systematic evaluation of cytotoxic 3-heteroarylisoquinolinamines as topoisomerases inhibitors” (Eur J Med Chem, 2014).
“And” between values parts separate entries of the source, which are not always exact repeats. Equal entries are not always repeated.

Experiments:
[1] = target: DNA topoisomerase 2-alpha (Homo sapiens) (UniProt P11388); assay: Inhibition of human DNA topoisomerase-2a-mediated relaxation of supercoiled DNA pBR322 at 100 uM after 4 hrs using ethidium bromide staining by agarose gel electrophoresis analysis
Method in brief: (§1)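 Supercoiled pBR322 (200 ng) incubated with human topo IIα (1 unit) ± compound for 30 min at 30 °C. Buffer: 10 mM Tris-HCl pH 7.9, 50 mM NaCl, 50 mM KCl, 5 mM MgCl2, 1 mM EDTA, 1 mM ATP, BSA. Stopped with EDTA. 1% agarose gel run at 25 V for 4 h in TAE, ethidium bromide stain, supercoiled DNA quantified by UV imaging.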

[2] = target: T1, DNA topoisomerase 1 (Homo sapiens) (UniProt P11387); assay: Inhibition of recombinant human DNA topoisomerase-1-mediated relaxation of supercoiled DNA pBR322 at 100 uM after 7 hrs using ethidium bromide staining by agarose gel electrophoresis analysis
T1 sequence (whole entry): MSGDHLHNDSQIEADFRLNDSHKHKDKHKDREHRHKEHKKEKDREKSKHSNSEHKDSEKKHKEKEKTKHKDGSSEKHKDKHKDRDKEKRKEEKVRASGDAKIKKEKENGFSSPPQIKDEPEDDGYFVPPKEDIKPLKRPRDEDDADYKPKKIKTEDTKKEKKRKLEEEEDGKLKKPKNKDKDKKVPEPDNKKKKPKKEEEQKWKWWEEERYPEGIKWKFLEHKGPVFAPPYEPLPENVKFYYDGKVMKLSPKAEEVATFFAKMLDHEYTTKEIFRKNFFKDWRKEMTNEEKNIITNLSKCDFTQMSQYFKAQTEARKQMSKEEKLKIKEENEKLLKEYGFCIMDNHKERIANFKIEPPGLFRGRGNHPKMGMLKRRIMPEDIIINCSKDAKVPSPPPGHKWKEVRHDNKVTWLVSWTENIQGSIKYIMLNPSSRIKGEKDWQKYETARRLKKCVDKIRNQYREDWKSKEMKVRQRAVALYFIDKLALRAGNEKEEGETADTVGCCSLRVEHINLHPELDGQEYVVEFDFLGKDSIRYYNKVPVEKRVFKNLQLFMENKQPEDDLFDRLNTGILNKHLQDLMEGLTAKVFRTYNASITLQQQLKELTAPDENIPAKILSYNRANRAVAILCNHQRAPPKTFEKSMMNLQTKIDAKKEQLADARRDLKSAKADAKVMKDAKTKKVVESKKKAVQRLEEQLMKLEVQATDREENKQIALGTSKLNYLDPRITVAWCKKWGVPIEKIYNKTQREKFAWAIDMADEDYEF
Method in brief: (§2)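 pBR322 (100 ng) incubated with recombinant human topo I (0.4 units) ± compound for 30 min at 37 °C. Buffer: 10 mM Tris-HCl pH 7.9, 150 mM NaCl, 0.1% BSA, 1 mM spermidine, 5% glycerol. Quenched with sarcosyl stop solution. 1% agarose gel run at 15 V for 7 h in TAE, ethidium bromide stain, supercoiled DNA quantified under UV.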

[3] = target: T1, DNA topoisomerase 1 (Homo sapiens); assay: Inhibition of recombinant human DNA topoisomerase-1-mediated relaxation of supercoiled DNA pBR322 at 20 uM after 7 hrs using ethidium bromide staining by agarose gel electrophoresis analysis; method in brief: as §2
[4] = target: DNA topoisomerase 2-alpha (Homo sapiens) (UniProt P11388); assay: Inhibition of human DNA topoisomerase-2a-mediated relaxation of supercoiled DNA pBR322 at 20 uM after 4 hrs using ethidium bromide staining by agarose gel electrophoresis analysis; method in brief: as §1
[5] = Cytotoxicity against human MCF10A cells after 2 days; assay type: cell-based, MCF-10A
Method in brief: (§3)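 Cells seeded at 2-4 × 10^4 per well in medium with 10% FBS and incubated overnight at 37 °C, 5% CO2. Graded compound concentrations added on day 2. CCK-8 reagent added on day 4 for a further 4 h, absorbance read at 450 nm. IC50 from a four-parameter logistic fit; mean ± S.D. of three experiments run in triplicate.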

[6] = system: T47D; assay: Cytotoxicity against human T47D cells after 2 days; assay type: functional, cell-based; settings: Homo sapiens, T47D, 48 h; method in brief: as §3
[7] = system: DU-145; assay: Cytotoxicity against human DU145 cells after 2 days; assay type: functional, cell-based; method in brief: as §3
[8] = Cytotoxicity against human HCT15 cells after 2 days; assay type: functional, cell-based, HCT-15; settings: Homo sapiens, HCT-15, 48 h; method in brief: as §3
[9] = system: HeLa; assay: Cell cycle arrest in human HeLa cells assessed as accumulation at G0/G1 phase phase at 5 uM after 24 hrs using ethidium bromide staining by flow cytometry analysis relative to control; assay type: functional; settings: in the assay text read “propidium iodide staining” for “ethidium bromide staining”
Method in brief: (§4)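 HeLa cells exposed to graded compound concentrations for 24 h, harvested by centrifugation, PBS-washed twice, fixed overnight on ice in 70% ethanol. Stained with 10 μg/mL propidium iodide plus 0.5 mg/mL RNase and 0.1% Triton X-100 in PBS, 30 min at 37 °C in the dark. Flow cytometry gates: sub-G0/G1, G0/G1, S, G2/M.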

[10] = system: HeLa; assay: Cell cycle arrest in human HeLa cells assessed as accumulation at S phase phase at 5 uM after 24 hrs using ethidium bromide staining by flow cytometry analysis relative to control; assay type: functional; settings: in the assay text read “propidium iodide staining” for “ethidium bromide staining”; method in brief: as §4
[11] = system: HeLa; assay: Cell cycle arrest in human HeLa cells assessed as accumulation at G2/M phase phase at 5 uM after 24 hrs using ethidium bromide staining by flow cytometry analysis relative to control; assay type: functional; settings: in the assay text read “propidium iodide staining” for “ethidium bromide staining”; method in brief: as §4
[12] = system: HeLa; assay: Cell cycle arrest in human HeLa cells assessed as accumulation at sub-G0/G1 phase at 10 uM after 24 hrs using ethidium bromide staining by flow cytometry analysis relative to control; assay type: functional; settings: in the assay text read “propidium iodide staining” for “ethidium bromide staining”; method in brief: as §4
[13] = system: HeLa; assay: Cell cycle arrest in human HeLa cells assessed as accumulation at G0/G1 phase phase at 10 uM after 24 hrs using ethidium bromide staining by flow cytometry analysis relative to control; assay type: functional; settings: in the assay text read “propidium iodide staining” for “ethidium bromide staining”; method in brief: as §4
[14] = system: HeLa; assay: Cell cycle arrest in human HeLa cells assessed as accumulation at S phase phase at 10 uM after 24 hrs using ethidium bromide staining by flow cytometry analysis relative to control; assay type: functional; settings: in the assay text read “propidium iodide staining” for “ethidium bromide staining”; method in brief: as §4
[15] = system: HeLa; assay: Cell cycle arrest in human HeLa cells assessed as accumulation at G2/M phase phase at 10 uM after 24 hrs using ethidium bromide staining by flow cytometry analysis relative to control; assay type: functional; settings: in the assay text read “propidium iodide staining” for “ethidium bromide staining”; method in brief: as §4
[16] = system: HeLa; assay: Cell cycle arrest in human HeLa cells assessed as accumulation at sub-G0/G1 phase at 25 uM after 24 hrs using […] by flow cytometry analysis relative to control; assay type: functional; method in brief: as §4
[17] = system: HeLa; assay: Cell cycle arrest in human HeLa cells assessed as accumulation at G0/G1 phase phase at 25 uM after 24 hrs using […] by flow cytometry analysis relative to control; assay type: functional; method in brief: as §4
[18] = system: HeLa; assay: Cell cycle arrest in human HeLa cells assessed as accumulation at S phase phase at 25 uM after 24 hrs using […] by flow cytometry analysis relative to control; assay type: functional; method in brief: as §4
[19] = system: HeLa; assay: Cell cycle arrest in human HeLa cells assessed as accumulation at G2/M phase phase at 25 uM after 24 hrs using […] by flow cytometry analysis relative to control; assay type: functional; method in brief: as §4
[20] = system: HeLa; assay: Cell cycle arrest in human HeLa cells assessed as accumulation at sub-G0/G1 phase at 50 uM after 24 hrs using […] by flow cytometry analysis relative to control; assay type: functional; method in brief: as §4
[21] = system: HeLa; assay: Cell cycle arrest in human HeLa cells assessed as accumulation at G0/G1 phase phase at 50 uM after 24 hrs using […] by flow cytometry analysis relative to control; assay type: functional; method in brief: as §4
[22] = system: HeLa; assay: Cell cycle arrest in human HeLa cells assessed as accumulation at S phase phase at 50 uM after 24 hrs using […] by flow cytometry analysis relative to control; assay type: functional; method in brief: as §4
[23] = system: HeLa; assay: Cell cycle arrest in human HeLa cells assessed as accumulation at G2/M phase phase at 50 uM after 24 hrs using […] by flow cytometry analysis relative to control; assay type: functional; method in brief: as §4

Chain of DNA topoisomerase 2-alpha (Homo sapiens) (P11388 whole entry): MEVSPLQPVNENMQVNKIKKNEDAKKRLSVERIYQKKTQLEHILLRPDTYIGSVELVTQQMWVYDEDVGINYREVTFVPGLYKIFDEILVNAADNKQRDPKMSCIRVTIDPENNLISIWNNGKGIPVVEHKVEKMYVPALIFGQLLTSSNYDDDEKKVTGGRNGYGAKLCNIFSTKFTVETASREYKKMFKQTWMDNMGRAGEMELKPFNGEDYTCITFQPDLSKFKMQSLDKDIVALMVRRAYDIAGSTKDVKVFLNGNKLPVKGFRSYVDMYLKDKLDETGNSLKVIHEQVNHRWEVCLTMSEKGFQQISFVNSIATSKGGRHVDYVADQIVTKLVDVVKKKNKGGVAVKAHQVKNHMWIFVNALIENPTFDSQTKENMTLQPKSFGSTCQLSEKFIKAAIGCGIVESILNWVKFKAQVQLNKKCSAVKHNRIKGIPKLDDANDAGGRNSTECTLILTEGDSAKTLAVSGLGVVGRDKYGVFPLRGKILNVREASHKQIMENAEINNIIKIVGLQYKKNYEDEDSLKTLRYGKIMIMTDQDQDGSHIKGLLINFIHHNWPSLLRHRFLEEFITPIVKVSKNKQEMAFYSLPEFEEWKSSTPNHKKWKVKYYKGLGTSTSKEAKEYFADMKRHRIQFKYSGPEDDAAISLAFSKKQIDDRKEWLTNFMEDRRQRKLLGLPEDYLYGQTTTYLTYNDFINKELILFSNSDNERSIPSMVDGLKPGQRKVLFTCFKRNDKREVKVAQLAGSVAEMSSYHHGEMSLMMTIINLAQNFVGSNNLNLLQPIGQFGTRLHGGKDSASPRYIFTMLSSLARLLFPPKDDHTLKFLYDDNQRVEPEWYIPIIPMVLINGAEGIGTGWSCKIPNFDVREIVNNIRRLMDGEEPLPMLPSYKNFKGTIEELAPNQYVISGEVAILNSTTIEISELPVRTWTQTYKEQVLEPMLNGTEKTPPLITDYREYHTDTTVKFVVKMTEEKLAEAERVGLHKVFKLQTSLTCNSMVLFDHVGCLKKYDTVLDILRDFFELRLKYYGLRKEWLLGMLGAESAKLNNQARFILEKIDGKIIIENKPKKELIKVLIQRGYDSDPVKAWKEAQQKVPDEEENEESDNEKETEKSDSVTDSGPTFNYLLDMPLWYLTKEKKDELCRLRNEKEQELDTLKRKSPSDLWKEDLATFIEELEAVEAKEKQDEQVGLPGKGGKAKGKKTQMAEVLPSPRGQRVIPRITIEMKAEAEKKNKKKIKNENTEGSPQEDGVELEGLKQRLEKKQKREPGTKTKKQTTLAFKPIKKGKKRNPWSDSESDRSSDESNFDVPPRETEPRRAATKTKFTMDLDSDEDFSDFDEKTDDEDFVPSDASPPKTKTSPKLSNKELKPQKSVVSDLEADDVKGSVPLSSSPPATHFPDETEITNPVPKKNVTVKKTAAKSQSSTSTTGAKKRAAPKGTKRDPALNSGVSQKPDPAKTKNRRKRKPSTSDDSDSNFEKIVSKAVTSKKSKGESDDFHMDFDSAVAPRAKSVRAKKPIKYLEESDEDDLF

For `Cc1ccc2cc(-c3cccs3)nc(N3CCCCC3)c2c1`, the inhibition [1] was 3.6% and 13.7%, the inhibition [2] was 77.5% and 89.6% and the inhibition [3] was 0%.

In the case of `c1csc(-c2cc3ccccc3c(N3CCOCC3)n2)c1`, the inhibition [2] is reported as 0% and the inhibition [4] is reported as 0%.

For `Cc1ccc2c(N3CCOCC3)nc(-c3cccs3)cc2c1`, the inhibition [2] was 0% and the inhibition [4] was 1.7%.

With `Cc1ccc2cc(-c3cccs3)nc(N3CCOCC3)c2c1` the inhibition [1] was 0% and 5.1%, the inhibition [2] was 71.9% and 77.9% and the inhibition [3] was 1.1% and 3.7%.

`CCN1CCN(c2nc(-c3cccs3)cc3ccc(C)cc23)CC1` showed an inhibition [1] of 0% and an inhibition [3] of 6.5%.

In the case of `Cc1ccc2cc(-c3cccs3)nc(N3CCNCC3)c2c1`, the inhibition [1] is reported as 22.1%, the inhibition [2] is reported as 10.7% and the inhibition [3] is reported as 0%. It also gave an IC50 ([5]; Homo sapiens, MCF-10A, 48 h) of 5.54 µM, an IC50 [6] of 1.14 µM and an IC50 ([7]; Homo sapiens, DU-145, 48 h) of 4.15 µM. It also gave an IC50 [8] of 1.29 µM, an Activity [9] of 65.59% and an Activity [10] of 11.32%. The Activity [11] was 14.91%, the Activity [12] was 5.76% and the Activity [13] was 68.71%. It also gave an Activity [14] of 10.13%, an Activity [15] of 14.5% and an Activity [16] of 26.67%. For the same compound, the Activity [17] was 49.19%, the Activity [18] was 4.72% and the Activity [19] was 18.81%. It also gave an Activity [20] of 90.48%, an Activity [21] of 6.92% and an Activity [22] of 1.26%. It also gave an Activity [23] of 1.35%.

Compound `Cc1ccc2c(N3CCNCC3)nc(-c3cccs3)cc2c1.Cl` has an IC50 ([5]; mcf-10a) of 8.18 µM, an IC50 [6] of 7.57 µM and an IC50 ([7]; du-145) of 11.7 µM. For the same compound, the IC50 [8] was 0.94 µM, the Activity [9] was 59.04% and the Activity [10] was 13.49%. It also gave an Activity [11] of 12.75%, an Activity [12] of 86.88% and an Activity [13] of 6.13%. The Activity [14] was 1.6%, the Activity [15] was 0.58% and the Activity [16] was 96.03%. The Activity [17] was 1.64%, the Activity [18] was 0.67% and the Activity [19] was 0.27%. For the same compound, the Activity [20] was 98.87%, the Activity [21] was 0.57% and the Activity [22] was 0.17%. For the same compound, the Activity [23] was 0%.
